# Measured values reported in ChEMBL document CHEMBL1147969, “Synthesis of some novel heterocyclic compounds derived from diflunisal hydrazide as potential anti-infective and anti-inflammatory agents” (2007).
# Active and inactive are the calls of the source.
# Assays:
# Mus musculus [1] = assay: Antinociceptive activity against mouse assessed as paw withdrawal latency at 50 mg/kg, po after 60 mins by hot plate test; type: functional
# Procedure, shortened: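 Hot plate was set at 55 °C. Latency to jumping or hind-paw licking was recorded before and 60 min after oral dosing at 50 mg/kg, or vehicle, with a 30 s cutoff. Groups had at least eight mice each. Testing was done between 2:00 and 4:00 pm.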
# Mus musculus [2] = assay: Antiinflammatory activity against BALB/c mouse assessed as inhibition of carrageenan-induced paw edema at 50 mg/kg, po after 4 hrs; type: functional
# Procedure, shortened: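 Mice were fasted on the last day (water only) and dosed by gavage at 50 mg/kg, suspended in 0.5% methyl cellulose; controls got vehicle, six mice per group. After 60 min, 0.5 mg/mL carrageenan in saline was injected subplantar into the right hind paw, with saline in the left. The right–left thickness difference was read by microcaliper at 4 h. % inhibition = (n−n0)/n×100 versus control.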
# Proteus vulgaris [3] = assay: Antimicrobial activity against Proteus vulgaris A161 […]; type: functional
# Procedure, shortened: (§1)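 For broth microdilution, inocula came from 12 h broth cultures adjusted to 0.5 McFarland. Test agents in 10% DMSO were serially diluted twofold (7.8–500) in nutrient broth. Wells were shaken 20 s at 300 rpm and incubated 24 h. Clear wells were plated on nutrient agar to check growth. MIC was the lowest concentration inhibiting growth. Each compound was screened twice per organism.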
# Proteus vulgaris [4] = assay: Antimicrobial activity against Proteus vulgaris KUKEM1329 by disk diffusion method at 300 ug/disc; type: functional; procedure, shortened: as §1
# Sindbis virus [5] = assay: Antiviral activity against Sindbis virus-induced cytopathogenicity at 16 ug/mL; type: functional, organism-based
# Human alphaherpesvirus 1 [6] = assay: Antiviral activity against TK positive HSV1 KOS-induced cytopathogenicity at 16 ug/mL; type: functional, organism-based
# Coxsackievirus B4 = assay: Antiviral activity against Coxsackie virus B4-induced cytopathogenicity at 16 ug/mL; type: functional, organism-based
# Human alphaherpesvirus 1 [7] = assay: Antiviral activity against acyclovir resistant TK positive HSV1 KOS-induced cytopathogenicity at 16 ug/mL; type: functional, organism-based
# Punta Toro virus = assay: Antiviral activity against Punta Toro virus-induced cytopathogenicity at 16 ug/mL; type: functional, organism-based
# Sindbis virus [8] = assay: Antiviral activity against Sindbis virus-induced cytopathogenicity at 9.6 ug/mL; type: functional, organism-based
# Aspergillus flavus [9] = assay: Antifungal activity against Aspergillus flavus after 72 hrs by agar dilution method; type: functional
# Procedure, shortened: (§2)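 Fungal isolates were screened on agar dilution plates. Test agents in 10% DMSO were mixed into potato dextrose agar containing 0.5% v/v Tween 20, over a range of 7.8–500. Plates were spot-inoculated with 10^4 spore/mL and held 72 h, at 27 °C for plant isolates or 37 °C for clinical isolates. MIC was the lowest concentration with no growth. Each test was repeated at least twice.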
# Aspergillus versicolor [10] = assay: Antifungal activity against Aspergillus variecolor after 72 hrs by agar dilution method; type: functional; procedure, shortened: as §2
# Aspergillus flavus [11] = assay: Antifungal activity against Aspergillus flavus at 300 ug/disc after 72 hrs by disk diffusion method; type: functional
# Procedure, shortened: (§3)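 Disc diffusion was run on potato dextrose agar seeded with 10^4 spore/mL. 6 mm discs each carried 300 per disc of test agent. DMSO-impregnated discs served as negative controls. Plates were incubated 72 h, at 27 °C for plant-associated isolates or 37 °C for clinical isolates. The read-out was inhibition zone diameter in mm. Each assay was repeated twice.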
# Aspergillus versicolor [12] = assay: Antifungal activity against Aspergillus variecolor at 300 ug/disc after 72 hrs by disk diffusion method; type: functional; procedure, shortened: as §3
# Trichophyton rubrum [13] = assay: Antifungal activity against Trichophyton rubrum at 300 ug/disc after 72 hrs by disk diffusion method; type: functional; procedure, shortened: as §3
# Trichophyton rubrum [14] = assay: Antifungal activity against Trichophyton rubrum after 72 hrs by agar dilution method; type: functional; procedure, shortened: as §2
# Streptococcus pyogenes [15] = assay: Antimicrobial activity against Streptococcus pyogenes KUKEM676 by disk diffusion method at 10 ug/disc; type: functional; settings: read-out: IZ
# Streptococcus pyogenes [16] = assay: Antimicrobial activity against Streptococcus pyogenes ATCC 176 by disk diffusion method at 10 ug/disc; type: functional; settings: read-out: IZ
# Proteus vulgaris [17] = assay: Antimicrobial activity against Proteus vulgaris A161 by disk diffusion method at 10 ug/disc; type: functional; settings: read-out: IZ
# Proteus vulgaris [18] = assay: Antimicrobial activity against Proteus vulgaris KUKEM1329 by disk diffusion method at 10 ug/disc; type: functional; settings: read-out: IZ
# Streptococcus pyogenes [19] = assay: Antimicrobial activity against Streptococcus pyogenes KUKEM676 by microwell dilution method; type: functional; procedure, shortened: as §1
# Enterococcus faecalis = assay: Antimicrobial activity against Enterococcus faecalis ATCC […] by microwell dilution method; type: functional; procedure, shortened: as §1
# Streptococcus pyogenes [20] = assay: Antimicrobial activity against Streptococcus pyogenes KUKEM676 by disk diffusion method at 300 ug/disc; type: functional
# Procedure, shortened: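 Mueller-Hinton agar was spread with 10^8 CFU/mL bacteria. 6 mm discs held 300 per disc of test agent, with DMSO discs as negative controls. Plates were incubated 24 h, at 37 °C for clinical strains or 27 °C for plant-associated strains. Zone of inhibition diameter in mm was measured. Each assay was repeated twice.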
# Streptococcus pyogenes [21] = assay: Antimicrobial activity against Streptococcus pyogenes ATCC 176 by microwell dilution method; type: functional; procedure, shortened: as §1
# Trichophyton benhamiae [22] = assay: Antifungal activity against Trichophyton mentagrophytes at 300 ug/disc after 72 hrs by disk diffusion method; type: functional, Arthroderma benhamiae; procedure, shortened: as §3
# Escherichia coli = assay: Antimicrobial activity against Escherichia coli A1 by microwell dilution method; type: functional; procedure, shortened: as §1
# Trichophyton benhamiae [23] = assay: Antifungal activity against Trichophyton mentagrophytes after 72 hrs by agar dilution method; type: functional, Arthroderma benhamiae; procedure, shortened: as §2
# Human alphaherpesvirus 2 = assay: Antiviral activity against HSV2-induced cytopathogenicity at 16 ug/mL; type: functional, organism-based
smiles,measurement,setting,value
COc1ccc(Nc2nnc(-c3cc(-c4ccc(F)cc4F)ccc3O)o2)cc1,Paw withdrawal latency,Mus musculus [1],12 s
same,inhibition in vivo at 50 mg/kg,Mus musculus [2],35.3%
Oc1ccc(-c2ccc(F)cc2F)cc1-c1nnc(NC2CCCCC2)s1,Paw withdrawal latency,Mus musculus [1],12.5 s
same,inhibition in vivo at 50 mg/kg,Mus musculus [2],41.4%
Oc1ccc(-c2ccc(F)cc2F)cc1-c1nnc(NC2CCCCC2)o1,Paw withdrawal latency,Mus musculus [1],12 s
same,inhibition in vivo at 50 mg/kg,Mus musculus [2],23.8%
CCNc1nnc(-c2cc(-c3ccc(F)cc3F)ccc2O)s1,Paw withdrawal latency,Mus musculus [1],13.5 s
same,inhibition in vivo at 50 mg/kg,Mus musculus [2],50.2%
O=C(O)c1cc(-c2ccc(F)cc2F)ccc1O [DIFLUNISAL],Paw withdrawal latency,Mus musculus [1],19.1 s
same,inhibition in vivo at 50 mg/kg,Mus musculus [2],24.2%
CNc1nnc(-c2cc(-c3ccc(F)cc3F)ccc2O)o1,Paw withdrawal latency,Mus musculus [1],10.9 s
same,inhibition in vivo at 50 mg/kg,Mus musculus [2],41.4%
Oc1ccc(-c2ccc(F)cc2F)cc1-c1n[nH]c(=S)n1C1CCCCC1,inhibition zone (IZ),Proteus vulgaris [3],10 mm
same,inhibition zone (IZ),Proteus vulgaris [4],12 mm
same,Paw withdrawal latency,Mus musculus [1],13.2 s
same,inhibition in vivo at 50 mg/kg,Mus musculus [2],64.4%
same,Activity,Sindbis virus [5],Active
CNc1nnc(-c2cc(-c3ccc(F)cc3F)ccc2O)s1,Activity,Human alphaherpesvirus 1 [6],Active
same,Activity,Coxsackievirus B4,Active
same,Paw withdrawal latency,Mus musculus [1],13.5 s
same,inhibition in vivo at 50 mg/kg,Mus musculus [2],45.4%
same,Activity,Human alphaherpesvirus 1 [7],Active
same,Activity,Punta Toro virus,Active
same,Activity,Sindbis virus [8],Active
same,Activity,Sindbis virus [5],Active
CCn1c(-c2cc(-c3ccc(F)cc3F)ccc2O)n[nH]c1=S,inhibition zone (IZ),Proteus vulgaris [3],9 mm
same,inhibition zone (IZ),Proteus vulgaris [4],9 mm
same,Activity,Coxsackievirus B4,Active
same,Paw withdrawal latency,Mus musculus [1],17.1 s
same,inhibition zone (IZ),Aspergillus flavus [9],16 mm
same,inhibition zone (IZ),Aspergillus versicolor [10],14 mm
same,inhibition in vivo at 50 mg/kg,Mus musculus [2],46.2%
same,MIC,Aspergillus flavus [11],31.2 µg/mL
same,MIC,Aspergillus versicolor [12],31.2 µg/mL
same,MIC,Trichophyton rubrum [13],15.2 µg/mL
same,inhibition zone (IZ),Trichophyton rubrum [14],16 mm
C=CCNc1nnc(-c2cc(-c3ccc(F)cc3F)ccc2O)s1,Activity,Human alphaherpesvirus 1 [6],Active
same,Activity,Coxsackievirus B4,Active
same,Paw withdrawal latency,Mus musculus [1],13.9 s
same,inhibition in vivo at 50 mg/kg,Mus musculus [2],57.2%
same,Activity,Human alphaherpesvirus 1 [7],Active
same,Activity,Punta Toro virus,Active
same,Activity,Sindbis virus [5],Active
CC1COc2c(N3CCN(C)CC3)c(F)cc3c(=O)c(C(=O)O)cn1c23 (configuration not stated) [OFLOXACIN],zone of inhibition at 10 µg/disc,Streptococcus pyogenes [15],13 mm
same,zone of inhibition at 10 µg/disc,Streptococcus pyogenes [16],10 mm
same,zone of inhibition at 10 µg/disc,Proteus vulgaris [17],12 mm
same,zone of inhibition at 10 µg/disc,Proteus vulgaris [18],13 mm
Cc1ccc(Nc2nnc(-c3cc(-c4ccc(F)cc4F)ccc3O)s2)cc1,Paw withdrawal latency,Mus musculus [1],14.5 s
same,inhibition in vivo at 50 mg/kg,Mus musculus [2],43.5%
Oc1ccc(-c2ccc(F)cc2F)cc1-c1n[nH]c(=S)n1-c1ccccc1,Activity,Human alphaherpesvirus 1 [6],Active
same,Paw withdrawal latency,Mus musculus [1],16 s
same,inhibition in vivo at 50 mg/kg,Mus musculus [2],36.3%
COc1ccc(-n2c(-c3cc(-c4ccc(F)cc4F)ccc3O)n[nH]c2=S)cc1,inhibition zone (IZ),Streptococcus pyogenes [19],9 mm
same,inhibition zone (IZ),Proteus vulgaris [4],10 mm
same,Paw withdrawal latency,Mus musculus [1],15 s
same,inhibition in vivo at 50 mg/kg,Mus musculus [2],53.5%
same,inhibition zone (IZ),Enterococcus faecalis,12 mm
same,MIC,Streptococcus pyogenes [20],125 µg/mL
same,inhibition zone (IZ),Streptococcus pyogenes [21],10 mm
Cn1c(-c2cc(-c3ccc(F)cc3F)ccc2O)n[nH]c1=S,inhibition zone (IZ),Proteus vulgaris [3],10 mm
same,inhibition zone (IZ),Proteus vulgaris [4],8 mm
same,Paw withdrawal latency,Mus musculus [1],16.4 s
same,inhibition in vivo at 50 mg/kg,Mus musculus [2],56.9%
Oc1ccc(-c2ccc(F)cc2F)cc1-c1nnc(Nc2ccccc2)o1,Paw withdrawal latency,Mus musculus [1],12 s
same,inhibition in vivo at 50 mg/kg,Mus musculus [2],39.5%
Cc1ccc(Nc2nnc(-c3cc(-c4ccc(F)cc4F)ccc3O)o2)cc1,Paw withdrawal latency,Mus musculus [1],11.1 s
same,inhibition in vivo at 50 mg/kg,Mus musculus [2],33.8%
CCNc1nnc(-c2cc(-c3ccc(F)cc3F)ccc2O)o1,Paw withdrawal latency,Mus musculus [1],11 s
same,inhibition in vivo at 50 mg/kg,Mus musculus [2],36.8%
CCN[C@@H]1C[C@H](N)[C@@H](O[C@H]2OC(CN)=CC[C@H]2N)[C@H](O)[C@H]1O[C@H]1OC[C@](C)(O)[C@H](NC)[C@H]1O [NETILMICIN],MIC,Aspergillus flavus [11],15.6 µg/mL
same,MIC,Aspergillus versicolor [12],62.5 µg/mL
same,MIC,Trichophyton rubrum [13],15.6 µg/mL
same,MIC,Trichophyton benhamiae [22],31.2 µg/mL
Cc1ccc(-n2c(-c3cc(-c4ccc(F)cc4F)ccc3O)n[nH]c2=S)cc1,Paw withdrawal latency,Mus musculus [1],14.2 s
same,inhibition in vivo at 50 mg/kg,Mus musculus [2],51.6%
Oc1ccc(-c2ccc(F)cc2F)cc1-c1nnc(Nc2ccccc2)s1,inhibition zone (IZ),Proteus vulgaris [3],14 mm
same,inhibition zone (IZ),Proteus vulgaris [4],16 mm
same,Paw withdrawal latency,Mus musculus [1],16.5 s
same,inhibition zone (IZ),Escherichia coli,16 mm
same,inhibition in vivo at 50 mg/kg,Mus musculus [2],43%
same,inhibition zone (IZ),Streptococcus pyogenes [21],18 mm
C=CCn1c(-c2cc(-c3ccc(F)cc3F)ccc2O)n[nH]c1=S,inhibition zone (IZ),Proteus vulgaris [3],10 mm
same,inhibition zone (IZ),Streptococcus pyogenes [19],14 mm
same,inhibition zone (IZ),Proteus vulgaris [4],9 mm
same,Paw withdrawal latency,Mus musculus [1],16.8 s
same,inhibition zone (IZ),Escherichia coli,12 mm
same,inhibition zone (IZ),Aspergillus flavus [9],14 mm
same,inhibition zone (IZ),Aspergillus versicolor [10],10 mm
same,inhibition in vivo at 50 mg/kg,Mus musculus [2],73%
same,inhibition zone (IZ),Trichophyton benhamiae [23],14 mm
same,MIC,Aspergillus flavus [11],31.2 µg/mL
same,MIC,Aspergillus versicolor [12],62.5 µg/mL
same,inhibition zone (IZ),Enterococcus faecalis,10 mm
same,MIC,Streptococcus pyogenes [20],62.2 µg/mL
same,MIC,Trichophyton benhamiae [22],31.2 µg/mL
same,inhibition zone (IZ),Streptococcus pyogenes [21],12 mm
CO/N=C(\C(=O)N[C@@H]1C(=O)N2C(C(=O)[O-])=C(C[N+]3(C)CCCC3)CS[C@H]12)c1csc(N)n1 [CEFEPIME],MIC,Streptococcus pyogenes [20],31.2 µg/mL
C=CCNc1nnc(-c2cc(-c3ccc(F)cc3F)ccc2O)o1,Activity,Human alphaherpesvirus 2,Active
same,Paw withdrawal latency,Mus musculus [1],9.8 s
same,inhibition in vivo at 50 mg/kg,Mus musculus [2],36.6%
COc1ccc(Nc2nnc(-c3cc(-c4ccc(F)cc4F)ccc3O)s2)cc1,Paw withdrawal latency,Mus musculus [1],19.2 s
same,inhibition in vivo at 50 mg/kg,Mus musculus [2],55.3%
